IDH1 mut inh – blocks human IDH1 R132H reductase activity | O75874 | diaphorase/resazurin fluorescence, 60 min | inhibition, % at 10 µM | 0.18% of 70,000 active; in the data active = inhibition above about 34%; inconclusive = no clear call, values can overlap the other calls; inactive = below about 11%;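 note: 0% = DMSO and 100% = no enzyme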
Pf Dd2 growth – P. falciparum Dd2 growth inhibition. SYBR Green, 72 h; stronger effect = lower value. activity change, % at 10 µM. 2.3% of 94,000 active; in the data active = activity change below about -80%; inconclusive = no clear call, values can overlap the other calls
GASC1 inh – KDM4C (human) demethylase inhibition. Q9H3R0. GST-KDM4C 2-372, H3K9me3 peptide, LANCE TR-FRET. inhibition, % at 12.5 µM. 0.15% of 96,000 active. AID 720574;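 active = mean replicate inhibition above about 25%, with at least 55% of replicates also reaching it, limit read from the data, passing the limit was not always enough; inconclusive = only one of those two conditions met; inactive = neither condition met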
Target sequence (Q9H3R0 2-372 limits assumed): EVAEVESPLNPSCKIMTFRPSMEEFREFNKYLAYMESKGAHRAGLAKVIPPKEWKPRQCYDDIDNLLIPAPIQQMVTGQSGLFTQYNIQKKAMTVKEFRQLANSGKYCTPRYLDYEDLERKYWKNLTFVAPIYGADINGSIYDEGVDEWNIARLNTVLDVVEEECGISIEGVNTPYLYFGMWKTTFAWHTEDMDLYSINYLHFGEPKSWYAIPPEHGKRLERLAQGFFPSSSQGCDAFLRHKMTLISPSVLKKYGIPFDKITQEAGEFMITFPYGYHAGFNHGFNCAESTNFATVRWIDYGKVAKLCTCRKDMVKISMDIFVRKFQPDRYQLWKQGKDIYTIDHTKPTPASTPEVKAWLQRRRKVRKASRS
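material = GST-tagged GASC-1 (JMJD2C) catalytic fragment, aa 2-372 | amount = enzyme final amount 10 nM | medium = HEPES buffer, pH 7.5, plus ascorbate | also added = H3K9me3 peptide substrate, Fe(II), 2-oxoglutarate | dosing = single dose | times = 30 min demethylation and 1 h detection at room temperature | detection = LANCE TR-FRET | read-out basis = Fall in 671/618 emission ratio as inhibition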
T cruzi growth-1 – T. cruzi proliferation inhibition | 5.9% of 77,000 active | T. cruzi beta-gal in NIH3T3, GalScreen luminescence, 90 h | inhibition, % at 8.34 µM;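 active = mean inhibition above about 93%, with at least 55% of replicates each passing it, limit read from the data, passing the limit was not always enough; inconclusive = only one of those two conditions holds; inactive = neither condition holds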
T cruzi growth-2 – blocks T. cruzi growth in NIH3T3 host cells; shares compounds with T cruzi growth-1; T. cruzi beta-gal in NIH3T3, GalScreen luminescence, 90 h; inhibition, % at 8.35 µM; 72% of 5,600 active;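 active = mean replicate inhibition above about 95% and at least 55% of replicates individually reaching it, limit read from the data; inconclusive = only one of the two criteria is met; inactive = neither criterion is met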
T cruzi growth-3 – Trypanosoma cruzi proliferation inhibition | shares compounds with T cruzi growth-1 | T. cruzi beta-gal in NIH3T3, GalScreen luminescence, 90 h | inhibition, % at 2.09 µM | 21% of 5,600 active | AID 651740;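 active = mean inhibition above about 95%, with at least 55% of replicates also reaching it, limit read from the data; inconclusive = meets just one of the two conditions; inactive = meets neither condition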;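 note: plate controls were neutral control median for no effect and positive control median for full effect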
NIH3T3 tox – kills mouse NIH/3T3 fibroblasts. shares compounds with T cruzi growth-1. cytotoxicity (signal decrease), % at 8.35 µM. 14% of 5,600 active. NIH/3T3 viability, CellTiter-Glo ATP luminescence, 90 h;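 active = mean signal decrease across replicates above about 35% based on untreated-well scatter, with enough replicates individually passing, limit read from the data; inconclusive = no rule stated though some were filed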;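 note: 0% = median of neutral control wells and 100% = median of positive control wells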
NIH3T3 tox 2 – cytotoxicity in mouse NIH/3T3 fibroblasts | NIH/3T3 viability, CellTiter-Glo ATP luminescence, 90 h | inhibition, % at 24.9 µM | shares compounds with T cruzi growth-1 | 56% of 5,600 active;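 active = mean loss of cell viability signal at or above a set limit, and enough replicates individually reaching it; inconclusive = meets only the mean limit or only the replicate share; inactive = meets neither condition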;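 note: 0% = median of neutral control wells and 100% = median of positive control wells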
Numbers without * were called inactive; u = inconclusive; x = no result shown. Hits are enriched below; roughly 5.8% of the tested compounds scored in any of these assays.

SMILES	IDH1 mut inh	Pf Dd2 growth	GASC1 inh	T cruzi growth-1	T cruzi growth-2	T cruzi growth-3	NIH3T3 tox	NIH3T3 tox 2
COc1cccc(S(=O)(=O)N(C)C[C@@H]2Oc3ncc(C#CC(C)C)cc3C(=O)N([C@H](C)CO)C[C@@H]2C)c1	-4	-19	-1	96*	84	19	15	52*
CC(C)NC(=O)N1CCCCN2[C@@H](CO)[C@H](c3ccc(C#Cc4ccccc4F)cc3)[C@@H]2C1	x	-16	-3	113*	96*	79	51*	104*
C[C@@H]1CN([C@@H](C)CO)S(=O)(=O)c2ccc(-c3cccc(F)c3)cc2O[C@H]1CN(C)S(=O)(=O)c1ccc(F)cc1	x	-78	1	113*	101*	108*	49*	48*
COc1ccc(NC(=O)Nc2ccc3c(c2)C(=O)N([C@H](C)CO)C[C@H](C)[C@H](CN(C)S(=O)(=O)c2ccc(OC)cc2)OCCCC[C@H](C)O3)cc1	x	-45	1	u	104*	51	3	14
NC(=O)CSc1nnc(-c2ccncc2)n1-c1cccc(C(F)(F)F)c1	3	x	x	x	x	x	x	x
C/C=C/c1cnc2c(c1)C(=O)N([C@@H](C)CO)C[C@H](C)[C@@H](CN(C)Cc1ccccc1F)O2	0	0	-1	x	x	x	x	x
O=C(C[C@H]1CC[C@H]2[C@@H](COC[C@@H](O)CN2S(=O)(=O)c2ccc(Cl)cc2)O1)N[C@@H]1CCN(Cc2ccccc2)C1	x	-29	-1	96*	u	71	-11	0
CC(=O)N(C)C[C@H]1Oc2cc(C#CC3CCCCC3)ccc2S(=O)(=O)N([C@H](C)CO)C[C@@H]1C	2	-44	-2	u	103*	78	42*	u
O=C(Nc1nccs1)[C@H]1[C@H](CO)[C@H]2Cn3c(ccc(-c4cccnc4)c3=O)[C@H]2N1CC1CCCC1	x	-9	4	u	20	-3	11	54*
O=C(C[C@H]1CC[C@@H]2[C@H](COC[C@@H](O)CN2CCC(F)(F)F)O1)NCC1CCCCC1	x	13	-1	107*	32	6	21	24
CCOc1ccc2ccccc2c1C(=O)NCc1cccnc1	1	x	x	x	x	x	x	x
O=C(c1ccc(F)cc1)N1CCCCN2[C@H](CO)[C@H](c3ccc(C#CC4(O)CCCC4)cc3)[C@H]2C1	x	-18	0	106*	72	16	-2	1
C[C@H](CO)N1C[C@H](C)[C@@H](CN(C)C(=O)Nc2cccc(F)c2)OCc2cn(nn2)CCCC1=O	x	5	0	u	109*	17	31	15
C[C@@H]1CN([C@H](C)CO)S(=O)(=O)c2ccc(C#Cc3ccc(F)cc3)cc2O[C@H]1CN(C)C(=O)NC1CCCC1	8	4	-5	86	x	x	x	x
N#C[C@@H]1[C@H](c2ccc(C#CC3CCCCC3)cc2)[C@H](CO)N1C(=O)Cc1ccccn1	x	-39	0	98*	92	112*	17	28
C[C@@H]1CCCCO[C@@H](CN(C)C(=O)Nc2cccc3ccccc23)[C@H](C)CN([C@H](C)CO)C(=O)c2cc(NC(=O)Nc3ccccc3)ccc2O1	x	-47	-1	85	x	x	x	x
C/C=C/c1ccc2c(c1)O[C@H](CN(C)Cc1cccnc1)[C@H](C)CN([C@@H](C)CO)S2(=O)=O	2	2	-1	u	75	-7	3	20
C[C@@H]1CN([C@@H](C)CO)C(=O)c2cc(C#CCN(C)C)cnc2O[C@@H]1CN(C)Cc1ccc(-c2ccccc2)cc1	x	x	8	112*	110*	107*	47*	105*
C[C@H]1CN([C@@H](C)CO)S(=O)(=O)c2ccc(-c3ccncc3)cc2O[C@@H]1CN(C)C(=O)c1cccc(F)c1	0	-59	0	114*	92	67	8	u
Cc1noc(C)c1NC(=O)Nc1ccc2c(c1)C(=O)N([C@@H](C)CO)C[C@H](C)[C@@H](CN(C)S(=O)(=O)c1ccc(Cl)cc1)OCCCC[C@@H](C)O2	x	-76	0	99*	59	10	-2	4
Cc1ccc(NC(=O)CCCn2cc([N+](=O)[O-])cn2)cc1C	0	x	x	x	x	x	x	x
CC(=O)c1cccc(NC(=O)c2ccsc2NC(=O)COc2ccccc2)c1	2	x	x	x	x	x	x	x
N#Cc1ccc(-c2ccc([C@@H]3[C@H](CO)N4CCCCN(S(=O)(=O)c5ccccc5)C[C@@H]34)cc2)cc1	x	-6	0	u	77	42	10	44*
O=C(c1cccc(F)c1)N1CCCCN2[C@H](C1)[C@@H](c1ccc(C#CC3(O)CCCC3)cc1)[C@@H]2CO	x	6	-1	7	x	x	x	x
C[C@@H]1CN([C@H](C)CO)C(=O)c2cc(NC(=O)Nc3ccc(C(F)(F)F)cc3)ccc2O[C@H]1CN(C)S(=O)(=O)c1cccs1	x	0	-1	-27	x	x	x	x
SMILES	IDH1 mut inh	Pf Dd2 growth	GASC1 inh	T cruzi growth-1	T cruzi growth-2	T cruzi growth-3	NIH3T3 tox	NIH3T3 tox 2
Cc1ccc(S(=O)(=O)Nc2ccc3c(c2)CC(=O)N([C@H](C)CO)C[C@H](C)[C@@H](CN(C)Cc2ccc4c(c2)OCO4)O3)cc1	0	-60	4	106*	104*	99*	-32	25*
C/C=C/c1ccc2c(c1)[C@@H]1[C@@H](CCN1S(=O)(=O)c1ccc(C)cc1)[C@@H](CO)N2	x	-41	1	22	x	x	x	x
O=C(CN1CCOCC1)N1CCCCN2[C@H](C1)[C@@H](c1ccc(C#Cc3ccccc3F)cc1)[C@@H]2CO	x	-10	-1	84	x	x	x	x
C[C@H](CO)N1C[C@H](C)[C@@H](CN(C)C(=O)c2cccc(F)c2)Oc2cc(C#CC3CCCC3)ccc2S1(=O)=O	0	-71	0	122*	102*	113*	13	105*
COc1ccc(NC(=O)N(C)C[C@H]2OCCCC[C@@H](C)Oc3ccc(N(C)C)cc3C(=O)N([C@H](C)CO)C[C@H]2C)cc1	x	8	2	26	x	x	x	x
COc1ccccc1OCC(O)Cn1cnc2ccccc21 (configuration not stated)	0	x	x	x	x	x	x	x
C[C@@H]1CCCCO[C@@H](CN(C)CC2CC2)[C@H](C)CN([C@@H](C)CO)C(=O)c2cc(NC(=O)Nc3ccccc3)ccc2O1	x	2	15	82	x	x	x	x
CN(CC(=O)Nc1ccccc1C(C)(C)C)S(=O)(=O)c1ccc(Cl)cc1	0	x	x	x	x	x	x	x
COc1ccccc1C#Cc1ccc2c(c1)O[C@@H](CN(C)Cc1cccnc1)[C@@H](C)CN([C@@H](C)CO)S2(=O)=O	0	-37	0	x	x	x	x	x
CCn1c(SCC(=O)Nc2ccccc2C)nc2ccccc2c1=O	-1	x	x	x	x	x	x	x

High-throughput results deposited in PubChem BioAssay by Broad Institute.
